From ChEMBL document CHEMBL4765386, “Discovery of tertiary amide derivatives incorporating benzothiazole moiety as anti-gastric cancer agents in vitro via inhibiting tubulin polymerization and activating the Hippo signaling pathway” (Eur J Med Chem, 2020)
The source made the active and inactive calls. The calls are words filed in the database; no cut-off is given here.

Tests used:
SGC-7901 [1] = test: Induction of apoptosis in human SGC-7901 cells assessed as increase in caspase-9 cleavage at 20 to 60 nM incubated for 48 hrs by Western blot analysis; format: functional, cell-based; conditions: dose 20-60 nM
Summary of the method: (§1)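 Cells grown in RPMI-1640 with 10% FBS, penicillin/streptomycin at 37 °C, 5% CO2. Exposure to 20, 40 or 60 nM for 48 h alongside DMSO control. Lysates denatured, resolved by SDS-PAGE, transferred to PVDF, blocked, then probed with primary and secondary antibodies.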

MGC-803 [2] = test: Activation of Hippo signaling pathway in human […] cells assessed as increase in LATS phosphorylation at 20 to 60 nM incubated for 48 hrs by Western blot analysis; format: cell-based; conditions: filed as activator, dose 20-60 nM
Summary of the method: (§2)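 Western blot on gastric cancer cells exposed to compound or DMSO at 20, 40 and 60 nM for 48 h. Cells were lysed, then the denatured lysates were separated by SDS-PAGE and transferred to PVDF. Membranes were blocked and probed with primary and then secondary antibodies. Hippo pathway proteins were detected.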

MGC-803 [3] = test: Induction of apoptosis in human MGC-803 cells assessed as downregulation of c-IAP2 at 20 to 60 nM incubated for 48 hrs by Western blot analysis; format: functional, cell-based; conditions: dose 20-60 nM
Summary of the method: (§3)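 Western blot on MGC-803 and SGC-7901 cells given 20, 40 and 60 nM compound or DMSO for 48 h. Denatured lysates were run on SDS-PAGE and transferred to PVDF, then probed with primary and secondary antibodies to detect apoptosis-related proteins.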

MGC-803 [4] = test: Induction of apoptosis in human MGC-803 cells assessed as late apoptotic cells at 40 nM incubated for 48 hrs by annexin V-FITC and PI staining based flow cytometry analysis (reference value: 4.1 %); format: functional
SGC-7901 [5] = test: Induction of apoptosis in human SGC-7901 cells assessed as upregulation of Noxa at 20 to 60 nM incubated for 48 hrs by Western blot analysis; format: functional, cell-based; conditions: dose 20-60 nM; summary of the method: as §1
MGC-803 [6] = test: Induction of apoptosis in human MGC-803 cells assessed as downregulation of Bcl-xl at 20 to 60 nM incubated for 48 hrs by Western blot analysis; format: functional, cell-based; conditions: dose 20-60 nM; summary of the method: as §3
SGC-7901 [7] = test: Induction of apoptosis in human SGC-7901 cells assessed as increase in PARP cleavage at 20 to 60 nM incubated for 48 hrs by Western blot analysis; format: functional, cell-based; conditions: dose 20-60 nM; summary of the method: as §1
MGC-803 [8] = test: Induction of cell cycle arrest in human MGC-803 cells assessed as increase in G2/M phase accumulation incubated for 24 hrs by PI staining based flow cytometry analysis; format: functional; conditions: dose 20-60 nM
Summary of the method: (§4)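 Cells in RPMI-1640/10% FBS at 37 °C, 5% CO2, exposed to 20, 40 and 60 nM for 24 h before flow cytometric cell-cycle distribution analysis.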

[9] = Antiproliferative activity against human SGC-7901 cells assessed as reduction in cell viability at 60 nmol/L incubated for 48 hrs by MTT assay relative to control; format: functional; conditions: SGC-7901, 48 h
Summary of the method: (§5)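 MTT viability in gastric cell lines grown in RPMI-1640 with 10% FBS at 37 °C, 5% CO2. Compound at 20, 40 and 60 nM for 48 h, starting 24 h after seeding 5,000 cells per well. MTT for 4 h, formazan dissolved in DMSO, absorbance at 490 nm. Inhibition expressed relative to control.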

SGC-7901 [10] = test: Induction of apoptosis in human SGC-7901 cells assessed as upregulation of Bak at 20 to 60 nM incubated for 48 hrs by Western blot analysis; format: functional, cell-based; conditions: dose 20-60 nM; summary of the method: as §1
SGC-7901 [11] = test: Induction of apoptosis in human SGC-7901 cells assessed as upregulation of Bax at 20 to 60 nM incubated for 48 hrs by Western blot analysis; format: functional, cell-based; conditions: dose 20-60 nM; summary of the method: as §1
MGC-803 [12] = test: Displacement of EBI from beta-tubulin in human MGC-803 cells assessed as reduction in tubulin adduct formation incubated for 2 hrs followed by EBI addition and measured after 2 hrs by Western blot analysis; format: cell-based; conditions: dose 0.25-2.5 µM, time 4.0 hrs
Summary of the method: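 EBI competition assay. […] EBI was then added at […] as printed for another 2 h. Harvested cells were immunoblotted with anti-β-tubulin antibody to detect β-tubulin and the alkylated β-tubulin adduct.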

SGC-7901 [13] = test: Induction of apoptosis in human SGC-7901 cells assessed as fragmentation of cells at 20 to 60 nM; format: functional, cell-based; conditions: dose 20-60 nM
Summary of the method: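 Gastric cancer cells in RPMI-1640/10% FBS at 37 °C, 5% CO2, exposed to 20, 40 and 60 nM for 48 h; nuclear morphology (condensation, fragmentation) inspected after staining.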

MGC-803 [14] = test: Induction of apoptosis in human MGC-803 cells assessed as downregulation of Mcl-1 at 20 to 60 nM incubated for 48 hrs by Western blot analysis; format: functional, cell-based; conditions: dose 20-60 nM; summary of the method: as §3
MGC-803 [15] = test: Induction of cell cycle arrest in human MGC-803 cells assessed as downregulation of CDK1 at 20 to 60 nM incubated for 48 hrs by Western blot analysis; format: functional, cell-based; conditions: dose 20-60 nM; summary of the method: as §1
HCT-116 = test: Antiproliferative activity against human HCT-116 cells assessed as reduction in cell viability incubated for 48 hrs by MTT assay; format: functional, cell-based; conditions: HCT-116, 48 h
Summary of the method: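 MTT assay. 5,000 cells per well in RPMI-1640 with 10% FBS and penicillin/streptomycin at 37 °C, 5% CO2. Compound added 24 h after seeding and left for 48 h. MTT was then added for 4 h at 37 °C, formazan dissolved in DMSO and absorbance read at 490 nm. IC50 calculated from three independent experiments.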

SGC-7901 [16] = test: Induction of cell cycle arrest in human SGC-7901 cells assessed as increase in G2/M phase accumulation incubated for 24 hrs by PI staining based flow cytometry analysis; format: functional; conditions: dose 20-60 nM; summary of the method: as §4
SGC-7901 [17] = test: Induction of cell cycle arrest in human SGC-7901 cells assessed as downregulation of CDK1 at 20 to 60 nM incubated for 48 hrs by Western blot analysis; format: functional, cell-based; conditions: dose 20-60 nM; summary of the method: as §1
SGC-7901 [18] = test: Inhibition of tubulin polymerization in human SGC-7901 cells assessed as decrease in microtubule formation at 20 to 60 nmol/L by DAPI staining based microscopic analysis; format: cell-based; conditions: dose 20-60 nmol/L
Summary of the method: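 Cells cultured in RPMI-1640 with 10% FBS at 37 °C, 5% CO2, treated 48 h with 20, 40 and 60 nM; stained for β-tubulin (green) and nuclei (blue) and examined by microscopy.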

MGC-803 [19] = test: Induction of apoptosis in human MGC-803 cells assessed as increase in caspase-3 cleavage at 20 to 60 nM incubated for 48 hrs by Western blot analysis; format: functional, cell-based; conditions: dose 20-60 nM; summary of the method: as §3
MGC-803 [20] = test: Activation of Hippo signaling pathway in human […] cells assessed as increase in MST1/2 phosphorylation at 20 to 60 nM incubated for 48 hrs by Western blot analysis; format: cell-based; conditions: filed as activator, dose 20-60 nM; summary of the method: as §2
SGC-7901 [21] = test: Induction of apoptosis in human SGC-7901 cells assessed as upregulation of FADD at 20 to 60 nM incubated for 48 hrs by Western blot analysis; format: functional, cell-based; conditions: dose 20-60 nM; summary of the method: as §1
MGC-803 [22] = test: Induction of apoptosis in human MGC-803 cells assessed as late apoptotic cells at 20 nM incubated for 48 hrs by annexin V-FITC and PI staining based flow cytometry analysis (reference value: 4.1 %); format: functional
MGC-803 [23] = test: Activation of Hippo signaling pathway in human […] cells assessed as downregulation of TEAD at 20 to 60 nM incubated for 48 hrs by Western blot analysis; format: cell-based; conditions: filed as activator, dose 20-60 nM; summary of the method: as §2
MGC-803 [24] = test: Antiproliferative activity against human MGC-803 cells assessed as reduction in cell viability at 60 nmol/L incubated for 48 hrs by MTT assay relative to control; format: functional; summary of the method: as §5

With `COc1ccc(CN(C(=O)CSc2nc3ccccc3s2)c2cc(OC)c(OC)c(OC)c2)cc1O` the Activity (SGC-7901 [1]) was “Active”, the Activity (MGC-803 [2]) was “Active” and the Activity (MGC-803 [3]) was “Active”. The Activity (MGC-803 [4]) was 10.1%, the Activity (SGC-7901 [5]) was “Active” and the Activity (MGC-803 [6]) was “Active”. For the same compound, the Activity (SGC-7901 [7]) was “Active”, the Activity (MGC-803 [8]) was “Dose-dependent effect” and the inhibition at 0.06 µM [9] was 63%. For the same compound, the Activity (SGC-7901 [10]) was “Active”, the Activity (SGC-7901 [11]) was “Active” and the inhibition (MGC-803 [12]) was “Dose-dependent effect”. For the same compound, the Activity (SGC-7901 [13]) was “Active”, the Activity (MGC-803 [14]) was “Active” and the Activity (MGC-803 [15]) was “Active”. For the same compound, the IC50 (HCT-116) was 182 nM, the Activity (SGC-7901 [16]) was “Dose-dependent effect” and the Activity (SGC-7901 [17]) was “Active”. For the same compound, the Activity (SGC-7901 [18]) was “Active”, the Activity (MGC-803 [19]) was “Active” and the Activity (MGC-803 [20]) was “Active”. For the same compound, the Activity (SGC-7901 [21]) was “Active”, the Activity (MGC-803 [22]) was 4.1% and the Activity (MGC-803 [23]) was “Active”. For the same compound, the inhibition at 0.06 µM (MGC-803 [24]) was 72%.
